Rows were chosen to be rich in hits. Some 1.2% of all compounds tested hit in one or more screens of this group.
Rad51 HR inh: blocks human Rad51 in homologous recombination; Q06609; hRad51 DNA strand exchange, fluorescence dequenching; inhibition, % at 10 µM; actives 0.085% (n = 200,000); AID 1385;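 active means inhibition above 40% at the single screening dose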
Target sequence (Q06609 whole entry, looked up): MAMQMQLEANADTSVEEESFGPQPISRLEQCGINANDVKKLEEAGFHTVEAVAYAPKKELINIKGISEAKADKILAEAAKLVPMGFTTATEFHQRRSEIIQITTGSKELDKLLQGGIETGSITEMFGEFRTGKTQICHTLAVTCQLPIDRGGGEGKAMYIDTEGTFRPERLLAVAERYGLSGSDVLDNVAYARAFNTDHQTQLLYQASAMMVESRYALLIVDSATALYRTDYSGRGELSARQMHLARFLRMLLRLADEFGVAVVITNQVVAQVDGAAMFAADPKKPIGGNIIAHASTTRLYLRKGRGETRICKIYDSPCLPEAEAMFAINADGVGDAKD
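System: hRad51 filaments on single-stranded DNA; reagent: Fluorescein- and BHQ1-tagged 47-mer duplex; compound dosing: one concentration, 10 µM final; timing: filaments 15 min 37 °C, then compound 30 min; measured by: fluorescein emission 520 nm, excitation 485 nm; benchmarks: per-plate controls and blanks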
Efa HMGR inh: inhibitors of class II HMG-CoA reductase from Enterococcus faecalis | purified E. faecalis HMGR, NADPH absorbance 340 nm kinetic | inhibition, % at 10 µM | actives 0.41% (n = 190,000);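 active means inhibition above a set limit, the median over all tested compounds plus 3 SD, cut at about 9.5% in these data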;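 further: enzyme runs in reverse so mevalonate oxidation gives rising NADPH absorbance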
Biofilm kill mix: mixture kills Candida albicans biofilm cells; inhibition, % at 7.6 µM; AID 1242; actives 0.02% (n = 120,000); C. albicans biofilm persisters + clotrimazole, fluorescence viability; primary screen in compound mixtures of four per well;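 further: compounds exposed to preformed 24 h biofilms for 48 h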
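Incubation: 24 h biofilm formation, then 48 h compound exposure, 37 °C | Material: C. albicans biofilms | Buffer or medium: RPMI/MOPS medium, pH 7.0 | Measured by: 2-h Alamar Blue fluorescence, 535/590 nm excitation/emission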
S1P3 antag-1: S1P3 (human) receptor antagonism. CHO S1P3 NFAT-BLA reporter, FRET fluorescence, antagonist mode. inhibition, % at 4.98 µM. actives 0.27% (n = 170,000). AID 485;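 active means inhibition above the plate cutoff, the mean inhibition of test wells on that plate plus 3 SD, cut at about 28% in these data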;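 further: cells challenged with S1P at its EC80 of 0.8 µM; blue over green emission ratio from cleaved BLA substrate after 4 h stimulation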
S1P4 agonist: human S1P4 receptor agonism | S1P4-expressing cell line, agonist reporter assay | O95977 | AID 1509 | actives 0.35% (n = 220,000) | activation, % at 4.98 µM; in the data active means activation above about 11%
S1P4 antag: blocks the human S1P4 receptor | S1P4-expressing cells, antagonist mode, reporter read-out | actives 0.26% (n = 220,000) | inhibition, % at 4.98 µM; in the data active means inhibition above about 29%
S1P3 antag-2: human S1P3 receptor antagonism, confirmation; CHO S1P3 NFAT-BLA reporter, FRET, antagonist mode; shares compounds with S1P3 antag-1; inhibition, % at 4.98 µM; actives 30% (n = 240); AID 1429;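 active means inhibition above the hit threshold that was computed for the earlier primary screen, cut at about 30% in these data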
S1P4 agonist cf: human S1P4 agonism, confirmation; shares compounds with S1P4 agonist; S1P4 agonist cell-based reporter assay; activation, % at 4.98 µM; actives 7% (n = 740); AID 1523; in the data active means activation above about 12%
S1P1 agonist: counter-screen for S1P4 agonists: agonists of human S1P1 | shares compounds with S1P4 agonist | S1P1 agonist cell-based assay, activation | activation, % at 4.98 µM | actives 4% (n = 740) | AID 1563; in the data active means activation above about 21%
S1P4 antag cf: confirmation of human S1P4 receptor antagonists; AID 1524; actives 71% (n = 520); shares compounds with S1P4 antag; S1P4-expressing cell line, antagonist mode, reporter read-out; inhibition, % at 4.98 µM; in the data active means inhibition above about 30%
A number is an active result; . = inactive; / = not tested or not shown; ! = a repeat was not active.

SMILES | Rad51 HR inh | Efa HMGR inh | Biofilm kill mix | S1P3 antag-1 | S1P4 agonist | S1P4 antag | others
c1ccc(C2OCCN3CCCCC23)cc1 (stereo not given) | / | . | . | . | 241 | .
CC(C)C/C(=N/O)c1c[nH]c2ccccc12 | . | . | / | / | . | .
Cc1ccc(C2=NN(CCC(=O)N3CCC4(CC3)OCCO4)C(=O)CC2)cc1 | / | . | . | . | . | .
CCn1cc(C(=O)N2CCCCC2)c2ccccc21 | . | . | . | . | . | .
CNC(=S)N1CCn2cccc2C1c1cccnc1 (stereo not given) | . | . | . | . | . | .
c1cncc(C2CCCN2)c1 (stereo not given) | . | / | / | / | / | /
O=C(COC(=O)Cc1ccccc1)Nc1ccc(Cl)cn1 | . | . | . | 36 | . | . | S1P3 antag-2=.
CC(=O)CC(=O)C1C(=O)N(C)C(=O)N(C)C1=O | . | 11 | . | . | . | .
O=[N+]([O-])c1ccc(N2CCNCC2)cc1N1CCCCC1 | . | . | . | . | . | .
COC(=O)[C@H]1C[C@@H]1[C@H](NP(=O)(c1ccccc1)c1ccccc1)c1ccccc1 | . | . | . | . | . | .
Fc1ccccc1N1CCN(Cc2ccc3c(c2)OCO3)CC1 | . | . | / | . | . | .
Cc1ccc(N=C(N(C)C)P(=O)(N(C)C)N(C)C)cc1 | . | . | . | . | . | .
O=c1c2ccccc2nc(-c2ccccc2)n1-c1ccc(O)cc1 | . | . | . | . | . | .
O=[N+]([O-])c1cccc2c([As](=O)(O)O)cccc12 | . | / | . | . | . | .
CN1CC[C@@H](c2ccc(F)cc2)[C@H](COc2ccc3c(c2)OCO3)C1 | . | / | / | / | / | /
Cc1ccc2c(c1)C1CN(C)CCC1N2C(=O)Cc1cccs1 (stereo not given) | . | . | / | . | . | .
COc1ccc(CC2c3cc(OC)c(OC)cc3CCN2C)cc1OC (stereo not given) | . | . | / | . | . | .
CCCCC(CC)CNCC(O)c1ccccc1 (stereo not given) | . | 15 | . | . | . | .
C[n+]1ccc(-c2ccncc2)cc1 | . | . | / | . | 12 | . | S1P4 agonist cf=.;S1P1 agonist=.
CN1CCC2(CC1)CC(NC=O)c1ccccc1O2 (stereo not given) | . | . | . | . | 13 | . | S1P4 agonist cf=.;S1P1 agonist=.
Cc1cc2c(C(C)C)c(O)c(O)c(C=O)c2c(O)c1-c1c(C)cc2c(C(C)C)c(O)c(O)c(C=O)c2c1O | . | . | . | . | . | 32!
CCOC(=O)c1c(-n2c(C)cc(C=C3C(=O)NC(=O)NC3=O)c2C)sc2c1CCCC2 | / | . | / | / | 12 | . | S1P4 agonist cf=29;S1P1 agonist=.
CCc1ccc(C(=O)C23CN4CN(CN(C4)C2)C3)cc1 | . | 12 | . | / | . | .
CCOc1ccc(-c2c(C)n(-c3ccc(OCC)cc3)c3[n+]2CCCCC3)cc1 | . | / | . | 40 | . | . | S1P3 antag-2=.
CC(=O)NC1CC2CCCC(C1)N2 (stereo not given) | . | . | / | . | 25 | . | S1P4 agonist cf=.;S1P1 agonist=.
SMILES | Rad51 HR inh | Efa HMGR inh | Biofilm kill mix | S1P3 antag-1 | S1P4 agonist | S1P4 antag | others
C/C(=N\N1CCCCC1)c1c(O)[nH]c(=O)[nH]c1=O | . | . | . | . | . | .
C[C@H]1C[C@@H](C)C(=O)[C@@H]([C@H](O)CC2CC(=O)NC(=O)C2)C1 | . | . | . | 84 | . | . | S1P3 antag-2=82
Cc1ccc2c(c1)C1CN(C)CCC1N2C(=O)COc1ccc(S(=O)(=O)N2CCOCC2)cc1 (stereo not given) | . | . | / | 76 | . | .
CCOc1ccc(-n2c(-c3ccoc3)nc3ccccc3c2=O)cc1 | / | . | / | / | . | .
CC[N+](C)(CC)CCCCOc1ccc2c(c1)C(=O)c1cc(OCCCC[N+](C)(CC)CC)ccc1-2 | 42 | / | . | . | . | .
Cc1nn(Cc2ccccc2)c(C)c1C(=O)O | . | . | . | . | . | .
COc1ccc(C[C@@H]2c3cc(O)c(OC)cc3CCN2C)cc1O | . | 20 | . | . | . | .
CC1CCC(NCC(O)c2ccccc2)CC1 (stereo not given) | . | . | / | / | . | .
Cn1ncnc2c(=O)n(C)c(=O)nc1-2 | / | / | / | 105 | / | /
CC(C)Oc1cccc(NC(=O)c2cccn(Cc3ccc4c(c3)OC(F)(F)O4)c2=O)c1 | . | 14 | / | / | . | .
CC(C)CCNC(=O)c1c(N)n(CC2CCCO2)c2nc3ccccc3nc12 (stereo not given) | . | . | / | / | 12 | . | S1P4 agonist cf=.;S1P1 agonist=.
O=C(NC1(C(F)(F)F)Oc2ccccc2O1)N1CCC2(CC1)OCCO2 | . | . | . | / | . | .
Cc1nn(Cc2ccccc2)c(C)c1C(=O)NCc1ccccc1F | 44 | . | . | . | . | .
CCN1CCN(C(=O)Cc2c(C)n(C(=O)c3ccc(Cl)cc3)c3ccc(OC)cc23)CC1 | . | . | . | . | . | .
CC(=O)NC1CC2CCC(C1)N2 (stereo not given) | . | . | / | . | . | .
O=C(NC1(C(F)(F)F)Oc2ccc(Cl)cc2O1)N1CCC2(CC1)OCCO2 (stereo not given) | . | . | / | / | . | 42
CCC(C)NC(=O)c1c(N)n(CC2CCCO2)c2nc3ccccc3nc12 (stereo not given) | . | . | / | . | . | .
CC(C)(C)C(=O)c1cn(Cc2ccccc2)c2ccccc12 | . | . | . | . | . | .
CC1=CC(C)C(COC(N)=O)(COC(N)=O)C(C)C1 (stereo not given) | 48 | . | / | . | . | .
CCN(CC)C(=O)c1ccc(NC(=O)CSc2nnnn2-c2cc(OC)ccc2OC)cc1 | . | . | / | . | . | .
CN[C@H]1C[C@H]2O[C@@](C)([C@H]1OC)n1c3ccccc3c3c4c(c5c6ccccc6n2c5c31)C(=O)NC4 | . | . | . | 109 | . | 105 | S1P3 antag-2=121;S1P4 antag cf=117
CC(C)(C)n1cc(C(=O)c2ccccc2)cc1-c1ccccc1 | . | / | . | . | . | .
CCCCNC(=S)N1CCn2cccc2C1c1cccnc1 (stereo not given) | . | 11 | . | . | . | .
CN(C)C(=S)SSC(=S)N(C)C | . | . | . | . | . | .
O=c1[nH]c(N2CCN(Cc3ccc4c(c3)OCO4)CC2)nc2c1CCC2 | 84 | . | / | . | . | .
O=C(O)[C@@H]1C[C@H]1[C@@H](NP(=O)(c1ccccc1)c1ccccc1)c1ccccc1 | . | 21 | . | . | . | .

Assay outcomes (PubChem BioAssay)
